The subject of assay [1] is Neutrophil. Description: Increase in cAMP level in Sprague-Dawley rat neutrophil. The format is functional, cell-based. The method, boiled down: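 Neutrophils were treated for 10 min with the indicated concentrations, with DMSO giving the basal level. Cellular cAMP was measured by enzyme immunoassay kit. Values are means SD of three experiments.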
Assay [2] concerns Neutrophil. The assay is described as follows: Formation of fMLP-induced superoxide in Sprague-Dawley rat neutrophil at 3 uM per 10^6 cells after 30 min. The format is functional. The method, boiled down:
(§1)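 Rat (Sprague Dawley) neutrophils were stimulated with fMLP (0.3 µM) plus cytochalasin B (5 µg/mL). Superoxide formed was reported as nmol/10⁶ cells/30 min and percent inhibition versus control. IC50 was derived from the […] concentration series. N = 3.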

Assay [3] relates to Neutrophil. Description: Formation of fMLP-induced superoxide in Sprague-Dawley rat neutrophil at 10 uM per 10^6 cells after 30 min. The format is functional. The method, boiled down: as §1
Assay [4] has as its system Neutrophil. The assay is described as follows: Formation of fMLP-induced superoxide in Sprague-Dawley rat neutrophil at 30 uM per 10^6 cells after 30 min. The class given is functional. In outline:
as §1

Assay [5] has as its system Neutrophil. The assay is described as follows: Inhibition of fMLP-induced superoxide formation in Sprague-Dawley rat neutrophil at 3 uM. The class given is functional. The method, boiled down: as §1
Assay [6] concerns Neutrophil. The assay is described as follows: Inhibition of fMLP-induced superoxide formation in Sprague-Dawley rat neutrophil at 10 uM. The format is functional. The method, boiled down: as §1
The subject of assay [7] is Neutrophil. Description: Inhibition of fMLP-induced superoxide formation in Sprague-Dawley rat neutrophil at 30 uM. The class given is functional. The method, boiled down: as §1
The test system of assay [8] is Neutrophil. The assay is described as follows: Inhibition of fMLP-induced superoxide formation in Sprague-Dawley rat neutrophil. The class given is functional, cell-based. In outline:
as §1

The subject of assay [9] is Neutrophil. Description: Formation of PMA-induced superoxide in Sprague-Dawley rat neutrophil at 1 uM per 10^6 cells after 30 min. The format is functional. In outline:
(§2)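 Superoxide generation by rat (Sprague Dawley) neutrophils stimulated with PMA at 3 nM. Test range 1–30 µM. Readout is superoxide formed in nmol/10⁶ cells/30 min, with percent inhibition versus control. N = 3.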

In assay [10] the test system is Neutrophil. Description: Formation of PMA-induced superoxide in Sprague-Dawley rat neutrophil at 3 uM per 10^6 cells after 30 min. The class given is functional. The method, boiled down:
as §2

The subject of assay [11] is Neutrophil. Description: Inhibition of PMA-induced superoxide formation in Sprague-Dawley rat neutrophil at 10 uM. The format is functional. In outline:
as §2

Assay [12] concerns Neutrophil. Description: Formation of fMLP-induced superoxide in Sprague-Dawley rat neutrophil at 5 uM per 10^6 cells after 30 min. The format is functional.
In assay [13] the test system is Neutrophil. Description: Inhibition of fMLP-induced superoxide formation in Sprague-Dawley rat neutrophil at 5 uM. The format is functional.
Assay [14] deals with Neutrophil. Description: Inhibition of PMA-induced superoxide formation in Sprague-Dawley rat neutrophil at 1 uM. The format is functional. The method, boiled down:
as §2

The test system of assay [15] is Neutrophil. The assay is described as follows: Inhibition of PMA-induced superoxide formation in Sprague-Dawley rat neutrophil at 3 uM. The class given is functional. In outline: as §2
Assay [16] has as its system Neutrophil. The assay is described as follows: Inhibition of PMA-induced superoxide formation in Sprague-Dawley rat neutrophil. The class given is functional, cell-based. The method, boiled down: as §2
Assay [17] deals with Neutrophil. The assay is described as follows: Formation of fMLP-induced superoxide in Sprague-Dawley rat neutrophil at 1 uM per 10^6 cells after 30 min. The class given is functional. The method, boiled down: as §1
The test system of assay [18] is Neutrophil. The assay is described as follows: Inhibition of fMLP-induced superoxide formation in Sprague-Dawley rat neutrophil at 1 uM. The class given is functional. The method, boiled down: as §1
The subject of assay [19] is Neutrophil. Description: Formation of PMA-induced superoxide in Sprague-Dawley rat neutrophil at 10 uM per 10^6 cells after 30 min. The class given is functional. In outline: as §2
In assay [20] the test system is Neutrophil. Description: Formation of PMA-induced superoxide in Sprague-Dawley rat neutrophil at 30 uM per 10^6 cells after 30 min. The format is functional. The method, boiled down:
as §2

Assay [21] relates to Neutrophil. The assay is described as follows: Inhibition of PMA-induced superoxide formation in Sprague-Dawley rat neutrophil at 30 uM. The class given is functional. The method, boiled down:
as §2

Turning to `O=Cc1ccccc1OCc1ccccc1`, the Activity result in assay [1] is “Dose-dependent effect”; in assay [2], 1.01 nmol; in assay [3] it was 0.86 nmol; in assay [4], 0.62 nmol. The inhibition at 3 µM in assay [5] came to 36.1%. The inhibition at 10 µM in [6] amounted to 40.6%. In assay [7], the inhibition at 30 µM came out at 60.8%. Besides, the 50% inhibitory concentration (IC50) in assay [8] came out at 15.6 µM.
On to `CN1CCN(CCCN2c3ccccc3Sc3ccc(C(F)(F)F)cc32)CC1` [TRIFLUOPERAZINE], for which the Activity in assay [9] stood at 5.48 nmol; in assay [10], 3.4 nmol; in [12] it was 2.1 nmol; in assay [2] it was 2.8 nmol; in assay [3], 0.54 nmol. Also, the inhibition at 10 µM came out at 83.3% in assay [11] and 79.5% in assay [6]. The inhibition at 5 µM in [13] amounted to 24.2%. Moreover, in assay [14], the inhibition at 1 µM was 27.6%. The inhibition at 3 µM in assay [15] amounted to 55.4%; in assay [5], 1.7%. In addition, the IC50 came out at 2.7 µM in assay [16] and 6.6 µM in [8].
For the compound `O=C/C=C/c1ccccc1OCc1ccc(Cl)c(Cl)c1`, the results for the inhibition at 10 µM in [11] and in assay [6] were 1.9% and 79.8%, respectively. For the same compound, the Activity in assay [17] is recorded as 2.56 nmol; in assay [19], 7.77 nmol; in [20] it was 11.4 nmol; in assay [2], 2.03 nmol; in [3], 0.6 nmol. Also, the inhibition at 1 µM in assay [18] is 11.7%. Also, in assay [21], the inhibition at 30 µM was -51.1%. Also, the inhibition at 3 µM in [5] worked out at 29.4%. The same compound showed an IC50 in assay [8] of 4.3 µM.

The record behind these values is ChEMBL document CHEMBL1147710, “Synthesis of (2E)-3-{2-[(substituted benzyl)oxy]phenyl}acrylaldehydes as novel anti-inflammatory agents” (Bioorg Med Chem Lett, 2006).
